Screening results deposited in PubChem by The Scripps Research Institute Molecular Screening Center.
SIAE primary: inhibitors of human sialic acid acetylesterase SIAE | AID 1053197 | inhibition, % at 9.66 µM | Q9HAT2 | actives 0.69% (n = 370,000) | SIAE FP-Rh probe binding, fluorescence polarization;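 active means inhibition above a cutoff: mean of compounds within the control limits plus 3 SD of those, cut at about 17% in these data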;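 further: 0% = plate median of compound wells and 100% = probe without SIAE protein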
HTRA1 inhibitor: HTRA1 (human) protease inhibition; Q92743; recombinant HTRA1, FP-rhodamine activity-based probe, fluorescence polarization; inhibition, % at 5.96 µM; actives 0.5% (n = 340,000); AID 504803; in the data active means inhibition above about 36%;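 further: 0% = enzyme with DMSO and 100% = wells lacking enzyme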
Target sequence (Q92743 whole entry, looked up): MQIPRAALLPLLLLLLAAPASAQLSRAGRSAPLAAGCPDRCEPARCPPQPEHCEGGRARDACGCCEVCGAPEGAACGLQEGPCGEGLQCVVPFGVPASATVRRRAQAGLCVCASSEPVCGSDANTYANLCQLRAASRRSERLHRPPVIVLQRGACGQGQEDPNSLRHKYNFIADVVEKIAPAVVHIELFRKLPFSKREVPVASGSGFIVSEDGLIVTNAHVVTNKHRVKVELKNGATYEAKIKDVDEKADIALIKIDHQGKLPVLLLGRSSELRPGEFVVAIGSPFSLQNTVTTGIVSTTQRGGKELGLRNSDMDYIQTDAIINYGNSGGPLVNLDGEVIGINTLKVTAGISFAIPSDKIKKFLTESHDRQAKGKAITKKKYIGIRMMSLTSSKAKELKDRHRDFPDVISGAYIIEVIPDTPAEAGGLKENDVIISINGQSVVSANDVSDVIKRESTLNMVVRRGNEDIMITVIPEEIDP
TCR-CD3 inh: inhibitors of human TCR-CD3 interaction | TAMRA-labeled TCR probe fluorescence, biochemical | inhibition, % at 9.4 µM | actives 0.37% (n = 360,000); in the data active means inhibition above about 19%;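 further: recombinant mutant TCR 2C K166C tagged with TAMRA read by polarization; 0% = receptor in buffer alone and 100% = receptor with positive control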
DAGLB inhibitor: blocks human DAGLB lipase activity; Q8NCG7; HEK293T DAGLB membrane lysate, EnzChek fluorogenic substrate; inhibition, % at 5.17 µM; actives 0.059% (n = 340,000); AID 504411; in the data active means inhibition above about 34%;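 further: 0% = enzyme with vehicle and 100% = wells lacking enzyme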
ABHD4 inh: inhibitors of mouse ABHD4; Q8VD66; purified mABHD4, FP-Rh probe fluorescence polarization; inhibition, % at 8.92 µM; actives 0.54% (n = 370,000); AID 720543;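 active means inhibition exceeding the mean over every tested compound plus 3 SD, cut at about 30% in these data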;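 further: 0% = plate median of compound wells and 100% = S159A mutant with DMSO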
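Material: mouse ABHD4 enzyme, wild type; Benchmarks: S159A mutant high control, sample median low control; Buffer or medium: HEPES pH 7.0, NaCl, Pluronic buffer; Signal: fluorescence polarization; Read-out: percent inhibition of probe binding, normalized to plate controls; Timing: pre-incubation 45 min, probe exposure 60 min, at 25 °C; Dosing: 8.92 µM, single dose.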
SIAE inh conf: confirmation of human SIAE inhibitors; shares compounds with SIAE primary; SIAE FP-Rh activity-based probe, fluorescence polarization; inhibition, % at 9.66 µM; actives 13% (n = 2,300); AID 1117263;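 active means mean inhibition of the replicates above the hit cutoff set in the primary screen, cut at about 17% in these data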;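 further: 0% = SIAE with DMSO and probe and 100% = probe without SIAE; inhibitors lower polarization as more probe stays unbound to SIAE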
Numbers without * were called inactive; nt = no result given. Compounds with a hit are over-represented: about 1.6% of the library has one in this group of screens.

SMILES	SIAE primary	HTRA1 inhibitor	TCR-CD3 inh	DAGLB inhibitor	ABHD4 inh	SIAE inh conf
CCN(CC)c1ccc(C=Nc2cccc(S(=O)(=O)N3CCOCC3)c2)c(O)c1	-5	-4	-1	-3	7	nt
CCOC(=O)C(Cc1ccccc1)CP(=O)(OC)[C@@H](C)NC(=O)OCc1ccccc1 (stereo partly drawn)	-1	nt	nt	nt	4	nt
O=C1c2ccccc2C(=O)c2c1ccc(C(=O)N1CCCCC1)c2NCCO	-5	3	-1	1	7	nt
Cc1cccc(C=Nc2ccc3c(c2)oc2ccccc23)c1O	5	6	5	2	4	nt
COc1ccc(Nc2nc(-c3ccccc3O)nc3ccccc23)cc1	14	-33	-4	0	-5	nt
O=C(O)CCCn1cc(NC(=O)c2cccc(F)c2)cn1	20*	12	4	1	0	1
Cc1ccc(C)c(OCc2nc3ccccc3[nH]2)c1	37*	-6	2	-3	-1	5
O=C1CCCN1c1ccc(S(=O)(=O)N2CCC(c3ccccc3)CC2)cc1	22*	-1	-4	1	-4	-2
Cc1cc(C(=O)N/N=C/c2ccc(O)c([N+](=O)[O-])c2)n[nH]1	2	-4	2	4	6	nt
O=C(CN(Cc1ccc(F)cc1)C(=O)CCC(=O)Nc1ccccn1)NCCc1ccccc1	21*	6	0	0	0	-1
COC(=O)c1cccc(NC(=O)NC(=O)c2ccc(Cl)cc2)c1	-6	nt	2	nt	5	nt
COc1cc(/C=N\NC(=O)c2ccc(-c3ccccc3)cc2)cc(OC)c1O	28*	-9	2	-3	20	10
COc1ccc(C2CC(C)(c3ccc(OC)cc3)Nc3ccccc3N2)cc1 (stereo not drawn)	17*	-4	-9	-4	-3	2
CCN(C(=S)Nc1cccc(C)c1)c1ccccc1	24*	-1	3	2	2	0
Cc1cc(C(=O)NNC(=O)c2ccc(S(=O)(=O)N(C)C)cc2)c(C)o1	-10	2	7	3	5	nt
COc1ccc2nc(SCC(=O)N(C)CC(=O)Nc3ccc(F)cc3)[nH]c2c1	18*	-4	2	2	7	-3
CC1CN(S(=O)(=O)c2ccc(C(=O)NC3CCCCC3)cc2)CC(C)O1 (stereo not drawn)	18*	-7	5	-1	0	1
N#Cc1ccc(S(=O)(=O)N2CCCc3nc(-c4ccccc4)ccc32)cc1	-3	nt	-1	nt	-1	nt
S=c1[nH]nc(-c2ccncc2)n1/N=C/C=C/c1ccco1	19*	8	4	1	17	2
O=C(N[C@H](C(=O)N1CCC[C@H]1C(=O)NC1CCCC1)C1CCCCC1)c1ccc(Cl)c(Cl)c1	-1	nt	5	nt	4	nt
Cc1ccc2c(c1)C1CS(=O)(=O)N(Cc3ccc(F)cc3)CN1C2 (stereo not drawn)	-5	nt	nt	nt	-5	nt
CC(=O)c1cc(-c2ccc3nonc3c2)c(=O)n2c1CCC2	0	nt	nt	nt	-3	nt
C=CCN(CC#CC(=C)C)CC1CC1	1	nt	nt	nt	4	nt
Oc1ccc(Nc2nc(-c3ccccc3O)nc3ccccc23)cc1	26*	2	-3	3	3	1
C/C(=N\Nc1nc2ccccc2[nH]1)c1ccc2c(c1)OCCO2	20*	14	4	2	22	13
SMILES	SIAE primary	HTRA1 inhibitor	TCR-CD3 inh	DAGLB inhibitor	ABHD4 inh	SIAE inh conf
CC1CCN(C(=O)/C(=C\c2ccco2)NC(=O)c2ccccc2)CC1	23*	0	-10	3	9	2
Cc1cccc(C(=O)N[C@H]2CC[C@@]34CCCN3C(=O)CCC[C@H]4[C@H]2C)c1	2	nt	nt	nt	4	nt
Clc1ccc2c(N/N=C/c3ccccc3Br)ccnc2c1	1	0	-2	-3	3	nt
Cc1ccc2nc(-c3ccc(CN4CCC5(CC4)CNc4ccccc45)cc3)c(-c3ccccc3)nc2c1	13	nt	-3	nt	6	nt
CCCCCC(=O)Nc1ccc(-c2csc(C)n2)cc1	3	-6	-5	-3	-4	nt
CC1(C)CC(=O)C2=C(C1)NC1=C(C(=O)c3ccccc31)C2c1ccc(Cl)cc1 (stereo not drawn)	30*	8	-1	28	27	14
Cc1c(C(=O)N2CCN(c3ccccn3)CC2)cccc1[N+](=O)[O-]	18*	-2	-8	0	5	-5
COc1ccc(C2=CC(=O)OC3(CCCCC3)O2)cc1	19*	-6	2	-3	6	-4
O=C1CC(c2ccccc2)c2cc(O)ccc2O1 (stereo not drawn)	2	-2	5	-5	8	nt
O=C(O)CCC(=O)Nc1nc(-c2ccccc2)cs1	19*	6	-1	-1	0	4
CCCCCCC(=O)n1ccc2ccc(-c3ccc4ccn(Cc5ccc(OC)cc5)c4c3)cc21	-7	nt	nt	nt	2	nt
Nc1nc(Cl)nc2c1ncn2[C@@H]1O[C@H](CO)[C@@H](O)[C@@H]1F	-3	nt	nt	nt	3	nt
CN(C)c1nc2c(N)ncnc2n1[C@H]1O[C@@H](CO)[C@H](O)[C@@H]1O	22*	2	1	0	5	2
Fc1cccc(Cn2ccc3ccc(-c4ccc5ccn(Cc6cccc(F)c6)c5c4)cc32)c1	-1	nt	nt	nt	-4	nt
COc1ccccc1NC(=O)CSc1sc2c(O)cc(=O)[nH]c2c1C#N	-27	-26	13	5	-10	nt
COc1cccc(-c2nc(NC3CCCC3)c3ccccc3n2)c1O	29*	0	4	-3	21	-2
CC(C)C[C@H]1COc2cccc(NCCO)c2S(=O)(=O)N1	4	nt	-2	nt	0	nt
C=C1CCC[C@]2(C)C[C@H]3OC(=O)C(CNCCN(CC)CC)[C@H]3CC12 (stereo partly drawn)	22*	-2	2	0	11	0
CN(C)c1nc2c(N)ncnc2n1C1OC(CO)C(O)C1O (stereo not drawn)	6	0	5	-5	-6	nt
NC(=O)c1ncn([C@@H]2O[C@H](C(=O)N[C@H](Cc3ccccc3)C(=O)N3CCN(CC(=O)Nc4ccccn4)CC3)[C@@H](O)[C@H]2O)n1	44*	nt	6	nt	5	39*
CC(C)(C)c1ccc(OCCNC(=S)Nc2ccccc2)cc1	17*	-46	7	-7	-24	-11
CCOc1ccc(Oc2ccc(NC(=O)CSc3nncn3C)cc2)cc1	19*	-8	1	-1	11	-3
Cc1ccc(-n2nc(C)c3c2OC(N)=C(C#N)C3c2ccc(C)o2)cc1 (stereo not drawn)	7	10	-1	13	28	nt
COc1ccc(C(=O)C(=O)N2CCN(C(=O)c3ccccc3C(F)(F)F)CC2)cc1OC	22*	nt	1	nt	0	0
O=C(c1ccccc1Oc1ccccc1)N1CCC(Oc2cccnc2)CC1	20*	nt	nt	nt	-1	1
